Measured values as given in ChEMBL document CHEMBL1143844, “Biochemical studies on the mechanism of human immunodeficiency virus type 1 reverse transcriptase resistance to 1-(beta-D-dioxolane)thymine triphosphate” (Antimicrob Agents Chemother, 2007).

Legend:
[1] = Inhibition of HIV1 reverse transcriptase 41L/69S-SG/210W/215Y mutant in presence of 5'-A12-(GACT)5-3' by heteropolymeric DNA polymerase assay
[2] = system: Human immunodeficiency virus 1; assay: Activity of HIV1 reverse transcriptase wild type HXB2(a) in presence of 3.2 mM ATP by prA/odT assay
Outline: (§1)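 Buffer is HEPES 50 mM pH 7.3 with MgCl2 10 mM, Triton X-100 0.5% and BSA 0.1 mg/ml. RT 4–12 pM/well, 33°C for 180 min, no NaOH step. Km obtained as the mean of at least two runs done in duplicate.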

[3] = system: Human immunodeficiency virus 1; assay: (§2) Activity of HIV1 reverse transcriptase 41L/67N/70R/210W/215Y mutant in presence of 3.2 mM ATP by prA/odT assay
Outline: (§3)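 Buffer: 50 mM HEPES pH 7.3, 10 mM MgCl2, 0.5% Triton X-100, 0.1 mg/ml BSA. Incubation 180 min at 33°C. Product detected with AP-conjugated anti-BrdU at 405 nm. […] Ki from four inhibitor levels. At least two experiments in duplicate.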

[4] = system: Human immunodeficiency virus 1; assay: (§4) Activity of HIV1 reverse transcriptase wild type HXB2(b) in presence of 3.2 mM ATP by prA/odT assay
Outline: as §1

[5] = system: Human immunodeficiency virus 1; assay: (§5) Activity of HIV1 reverse transcriptase 41L/67N/70R/215Y/219Q mutant in presence of 3.2 mM ATP by prA/odT assay
Outline: as §3

[6] = system: Human immunodeficiency virus 1; assay: Activity of HIV1 reverse transcriptase 41L/69S-SG/210W/215Y mutant in presence of 3.2 mM ATP by prA/odT assay
[7] = biological target: HIV1 RT 41L/69S-SG/210W/215Y mutant (HIV-1); assay: Inhibition of HIV1 reverse transcriptase 41L/69S-SG/210W/215Y mutant in presence of 3.2 mM ATP by prA/odT assay
[8] = as §2; set-up: species or system Human immunodeficiency virus 1
Outline: as §3

[9] = as §4; set-up: species or system Human immunodeficiency virus 1
Outline: as §1

[10] = as §5; set-up: species or system Human immunodeficiency virus 1
Outline: as §3

[11] = Activity of HIV1 reverse transcriptase 41L/69S-SG/210W/215Y mutant in presence of 3.2 mM ATP by prA/odT assay

Compound | IC50 [1] | Km [2] | Km [3] | Km [4] | Km [5] | Km [6] | Ki [7] | Km [8] | Km [9] | Km [10] | Km [11]
C[C@H](Cn1cnc2c(N)ncnc21)OCP(=O)(O)OP(=O)(O)OP(=O)(O)O | 17000 nM | – | – | – | – | – | – | – | – | – | –
Cc1cn([C@H]2CO[C@@H](COP(=O)(O)OP(=O)(O)OP(=O)(O)O)O2)c(=O)[nH]c1=O | 780 nM | 0.32 µM | 0.51 µM | 0.24 µM | 0.42 µM | 0.5 µM | 59 nM | – | – | – | –
Cc1cn([C@H]2C[C@H](N=[N+]=[N-])[C@@H](COP(=O)(O)OP(=O)(O)OP(=O)(O)O)O2)c(=O)[nH]c1=O [ZIDOVUDINE TRIPHOSPHATE] | – | – | – | – | – | – | – | 0.43 µM | 0.29 µM | 0.49 µM | 0.53 µM
